From ChEMBL document CHEMBL1177893, “Evaluation of labdane derivatives as potential anti-inflammatory agents” (Eur J Med Chem, 2010) come the findings set out here.

Series [1] deals with RAW264.7. The series can be described thus: Antiinflammatory activity in mouse RAW264.7 cells assessed as inhibition of LPS-induced PGE2 production treated 30 mins before LPS challenge measured after 24 hrs by ELISA. In kind it is functional, cell-based. In a few lines: (§1)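 RAW 264.7 macrophages pretreated 30 min with compound, then stimulated with LPS 250 ng/ml for 24 h. PGE2 in culture medium quantified in duplicate by EIA kit. IC50 is the concentration giving 50% inhibition of PGE2 release. Three independent experiments in triplicate.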
(In general: ELISA stands for enzyme-linked immunosorbent assay.)

Series [2] has as its system RAW264.7. The series can be described thus: Antiinflammatory activity in mouse RAW264.7 cells assessed as inhibition of LPS-induced nitrite production treated 30 mins before LPS challenge measured after 24 hrs by Griess method. In kind it is functional, cell-based. A digest of the protocol: (§2)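 RAW 264.7 cells pre-incubated 30 min with compound (1, 2, 5, 10, 25 µM; range tested up to 50 µM), then LPS 250 ng/ml for 24 h. Medium nitrite measured by Griess reaction (sulfanilamide/naphthylethylenediamine in phosphoric acid, 10 min room temperature), read spectrophotometrically. IC50 is the concentration giving 50% inhibition of NO release. Three independent experiments in triplicate.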

The nature of series [3]: Cytotoxicity against LPS-stimulated mouse RAW264.7 cells assessed as cell viability at 1 uM after 24 hrs by MTT assay. The note with it: LPS-stimulated RAW264.7 cells, read-out: Activity. Type of series: cell-based. In a few lines: (§3)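 RAW 264.7 cells plated at 10⁵ cells/well, pre-incubated 30 min with compound (1-25 µM), then LPS 250 ng/ml for 24 h. MTT added for 4 h at 37 °C; formazan dissolved in DMSO, absorbance read at 540 nm. Viability expressed relative to untreated controls. Triplicate wells, at least three independent experiments.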

The test system of series [4] is RAW264.7. Description: Cytotoxicity against LPS-stimulated mouse RAW264.7 cells assessed as cell viability at 25 uM after 24 hrs by MTT assay. The conditions noted are these: raw264.7, 24 h. In kind it is cell-based. In a few lines:
as §3
On the technique in general: Tetrazolium dyes change colour on reduction, which living cells bring about.

For series [5], the system named is RAW264.7. Description: Cytotoxicity against LPS-stimulated mouse RAW264.7 cells assessed as cell viability at 10 uM after 24 hrs by MTT assay. In kind it is cell-based. The conditions noted are these: raw264.7, 24 h. A digest of the protocol:
as §3

Series [6] concerns RAW264.7. Description: Antiinflammatory activity in mouse RAW264.7 cells assessed as inhibition of LPS-induced PGE2 production at 25 uM treated 30 mins before LPS challenge measured after 24 hrs by ELISA. Type of series: functional, cell-based. A digest of the protocol: as §1
Series [7] deals with RAW264.7. Description: Antiinflammatory activity in mouse RAW264.7 cells assessed as inhibition of LPS-induced nitrite production at 25 uM treated 30 mins before LPS challenge measured after 24 hrs by Griess method. Type of series: functional, cell-based. A digest of the protocol: as §2
Series [8] concerns Mus musculus. Description: Antiinflammatory activity in Swiss mouse ear homogenates assessed as reduction of 12-O-tetradecanoylphorbol acetate-induced myeloperoxidase activity at 0.25 to 1 mg/ear administered topically measured after 4 hrs. Type of series: functional, organism-based. In a few lines: (§4)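 TPA ([…]) applied to inner and outer surfaces of right ear of Swiss mice (20-25 g); test agent applied topically in acetone 30 min before TPA. Mice killed after 4 h; equal ear punches weighed, edema as right-over-left weight increase. MPO measured in saline homogenate supernatants (10,000g, 15 min, 4 °C) with tetramethylbenzidine substrate, pH 5.4 phosphate. Three independent experiments in triplicate.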

The subject of series [9] is Mus musculus. Description: Antiinflammatory activity in Swiss mouse assessed as reduction of 12-O-tetradecanoylphorbol acetate-induced ear swelling at 0.25 to 1 mg/ear administered topically measured after 4 hrs. Type of series: functional, organism-based. In a few lines:
as §4

Series [10] relates to RAW264.7. The series can be described thus: Antiinflammatory activity in mouse RAW264.7 cells assessed as inhibition of LPS-induced nitrite production at 50 uM treated 30 mins before LPS challenge measured after 24 hrs by Griess method. In kind it is functional, cell-based. A digest of the protocol:
as §2
In general terms: Nitrite, measured by Griess reagent, commonly stands in for NO production.

Calls of active or inactive are those of the source. The rule behind the calls is not given here.

As for `C[C@H](CCOC(=O)c1ccc(Br)cc1)CC[C@@H]1[C@@]2(C)CCCC(C)(C)[C@@H]2CC[C@@]1(C)O`, the IC50 in the series on RAW264.7 [1] and in the series on RAW264.7 [2] was > 50 µM in each case. Also, the viability at 24 h, 1 µM in series [3] was determined as 80%.

As for `CCCCCCCCCCCC(=O)OCC[C@@H](C)CC[C@@H]1[C@@]2(C)CCCC(C)(C)[C@@H]2CC[C@@]1(C)O`, the IC50 in the series on RAW264.7 [1] and with RAW264.7 [2] was > 50 µM in each case. Further, the viability at 24 h, 1 µM in [3] was determined as 80%.

With `C[C@@H](CC[C@@H]1[C@@]2(C)CCCC(C)(C)[C@@H]2CC[C@@]1(C)O)CC(=O)O` [LABDANIC ACID], the half-inhibitory concentration (IC50) in the series on RAW264.7 [1] and in the series with RAW264.7 [2] was > 50 µM each time. For the same molecule, the viability at 24 h, 1 µM in series [3] came to 80%.

With `C[C@H](CCO)CC[C@@]1(C)C2=C(CC[C@@H]1C)C(C)(C)CCC2`, in the series with RAW264.7 [1], the concentration for half-maximal inhibition (IC50) (as a rule, the concentration that gives 50% inhibition) came out at 25 µM and the inhibition result is “Dose-dependent effect”. Besides, in the series with RAW264.7 [2], the IC50 amounted to 10 µM and the inhibition result is “Dose-dependent effect”. In addition, the Activity result in the series with RAW264.7 [4] is on record as “Toxic”. In addition, the viability at 24 h, 1 µM in series [3] was determined as 75%.

Consider `CC(=O)OCC[C@@H](C)CC[C@@H]1[C@@]2(C)CCCC(C)(C)[C@@H]2CC[C@@]1(C)O`, for which, in the series on RAW264.7 [1], the half-inhibitory concentration (IC50) is 25 µM and the inhibition result was “Dose-dependent effect”. In addition, in the series on RAW264.7 [2], the half-maximal inhibitory concentration (IC50) came to 15 µM and the inhibition result was “Dose-dependent effect”. The viability at 24 h, 1 µM in [3] came to 90%. The Activity entry in the series with RAW264.7 [5] is listed as “Non-toxic”.

With `C[C@H](CC=O)CC[C@@H]1[C@@]2(C)CCCC(C)(C)[C@@H]2CC[C@@]1(C)O`, the IC50 with RAW264.7 [1] and in the series with RAW264.7 [2] was > 50 µM throughout. Moreover, the viability at 24 h, 1 µM in [3] is 80%.

Turning to `COC(=O)C[C@@H](C)CC[C@@H]1[C@@]2(C)CCCC(C)(C)[C@@H]2CC[C@@]1(C)O` [LABDANIC ACID METHYL ESTER], the figures for the IC50 with RAW264.7 [1] and with RAW264.7 [2] were 10 µM and 5 µM, respectively. Also, the inhibition result in the series on RAW264.7 [1] and in the series on RAW264.7 [2] was “Dose-dependent effect” in each case. Besides, the inhibition result in the series with RAW264.7 [6] and with RAW264.7 [7] was “Active” in each case. Further, the result in the series with Mus musculus [8] and in the series on Mus musculus [9] was Active. The viability at 24 h, 1 µM in [3] came out at 95%. Further, the Activity entry in the series with RAW264.7 [5] was “Non-toxic”.

Take `CC1=C(CC[C@H](C)CCO)[C@@]2(C)CCCC(C)(C)[C@@H]2CC1`: in the series on RAW264.7 [1], the IC50 is 20 µM and the inhibition entry was “Dose-dependent effect”. Also, in the series with RAW264.7 [2], the concentration for half-maximal inhibition (IC50) is 15 µM and the inhibition result is “Dose-dependent effect”. Besides, in the series with RAW264.7 [4], the Activity result is listed as “Toxic”. The viability at 24 h, 1 µM in series [3] amounted to 75%.

Consider `CC(=N)NCc1cccc(CN)c1`, for which the inhibition result in the series with RAW264.7 [10] is “Active”.

As for `C[C@H](CCO)CC[C@@H]1[C@@]2(C)CCCC(C)(C)[C@@H]2CC[C@@]1(C)O` [LABDANEDIOL], the half-maximal inhibitory concentration (IC50) in the series on RAW264.7 [1] amounted to 25 µM; with RAW264.7 [2], 15 µM. The inhibition entry in the series on RAW264.7 [1] and in the series on RAW264.7 [2] was “Dose-dependent effect” throughout. Further, the viability at 24 h, 1 µM in series [3] came to 40%. The Activity entry with RAW264.7 [5] is listed as “Toxic”.
